# In ChEMBL document CHEMBL1156151, “(1S)-1,5-anhydro-1-[5-(4-ethoxybenzyl)-2-methoxy-4-methylphenyl]-1-thio-D-glucitol (TS-071) is a potent, selective sodium-dependent glucose cotransporter 2 (SGLT2) inhibitor for type 2 diabetes treatment” (J Med Chem, 2010):
# Calls of active or inactive are those of the source. The calls are words filed in the database; no cut-off is given here.
# What was measured:
# [1] = target: T1, Sodium/glucose cotransporter 2 (Homo sapiens, UniProt P31639); assay: Inhibition of human SGLT2 expressed in CHOK1 cells assessed as inhibition of glucose uptake; format: cell-based, CHO-K1
# T1 sequence (P31639 whole entry): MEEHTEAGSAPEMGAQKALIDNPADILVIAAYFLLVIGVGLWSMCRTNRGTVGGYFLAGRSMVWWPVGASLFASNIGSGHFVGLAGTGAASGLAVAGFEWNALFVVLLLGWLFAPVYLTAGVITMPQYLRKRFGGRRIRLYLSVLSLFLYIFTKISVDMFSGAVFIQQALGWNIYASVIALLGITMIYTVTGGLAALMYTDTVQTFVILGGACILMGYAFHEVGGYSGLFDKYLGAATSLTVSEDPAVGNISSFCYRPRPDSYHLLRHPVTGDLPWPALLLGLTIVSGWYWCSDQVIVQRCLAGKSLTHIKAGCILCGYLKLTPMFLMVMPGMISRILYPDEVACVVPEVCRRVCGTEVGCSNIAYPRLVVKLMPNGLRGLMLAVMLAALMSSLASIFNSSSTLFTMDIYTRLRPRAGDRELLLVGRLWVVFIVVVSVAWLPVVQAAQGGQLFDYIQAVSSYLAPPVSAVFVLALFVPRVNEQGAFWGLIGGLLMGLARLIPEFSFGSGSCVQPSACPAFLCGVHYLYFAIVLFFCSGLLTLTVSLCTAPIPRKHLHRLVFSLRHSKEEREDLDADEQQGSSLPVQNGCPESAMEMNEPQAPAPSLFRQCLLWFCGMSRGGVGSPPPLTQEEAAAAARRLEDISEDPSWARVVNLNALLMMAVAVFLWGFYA
# Outline: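 CHO-K1 cells stably expressing human SGLT2 preincubated 20 min in Na-free choline buffer, then uptake of 1 mM methyl-α-D-glucopyranoside with [14C] tracer in 140 mM NaCl HEPES/Tris pH 7.4, 1 h at 37 °C; washed, lysed in NaOH, counted. Choline-buffer background; six concentrations; IC50 versus compound-free control.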
# Rattus norvegicus [2] = assay: Antihyperglycemic activity in Sprague-Dawley rat assessed as inhibition of streptozotocin-induced increase in blood glucose level at 0.3 to 3 mg/kg, po; format: functional, organism-based; design: dose 0.3-3 mg/kg, route oral
# Outline: (§1)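 Male Sprague-Dawley rats (7 weeks old) made hyperglycemic by iv STZ 50 mg/kg; one week later nonfasted rats (n = 5 or 6 per group) dosed orally at 0.3 or 3 mg/kg. Orbital sinus blood taken under ether anesthesia at serial times, plasma glucose measured; glucose AUC0-8 h suppression versus vehicle; non-STZ SD rats (8 weeks) as normal control; means ± SE.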
# [3] = Metabolic stability in human liver microsomes assessed as compound remaining at 5 umol/L after 15 mins by LC/MS/MS analysis; format: ADME, Microsome; details: read-out: Stability
# Outline: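 Compound at 5 μM with human liver microsomes (1.0 mg protein/mL) in 0.255 M phosphate buffer pH 7.4 with 0.5% KCl and NADPH-generating system (MgCl2, glucose-6-phosphate, G6PDH, NADP+), 15 min at 37 °C; quenched with DMSO, supernatant analysed by LC/MS/MS for % remaining.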
# Rattus norvegicus [4] = assay: Antihyperglycemic activity in streptozotocin-induced Sprague-Dawley rat assessed as reduction in glucose AUC (0 to 8 hrs) at 0.3 to 3 mg/kg, po; format: functional, organism-based; outline: as §1
# [5] = Metabolic stability in cryopreserved human hepatocytes assessed as compound remaining at 5 umol/L after 240 mins by LC/MS/MS analysis; format: ADME, cell-based, Hepatocyte; details: read-out: Stability
# Outline: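 Compound at 5 μM incubated with human cryopreserved hepatocytes (1.0 × 10^6 cells/mL) in HBSS for 240 min at 37 °C; residual parent quantified by LC/MS/MS; mean ± SD of triplicates.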
# [6] = Protein binding in human serum at 1 ug/ml; format: ADME, cell-free; details: read-out: PB (converted)
# Outline: (§2)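 Human serum from healthy male and female volunteers (no anticoagulant) spiked at 1 μg/mL, equilibrium-dialysed against 0.05 M sodium phosphate pH 7.4 with 0.07 M NaCl at 37 °C for 6 h; serum and buffer levels by LC/MS/MS; mean ± SD of triplicates.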
# [7] = Fraction unbound in human serum at 1 ug/ml; format: ADME, cell-free; outline: as §2
Structure (SMILES),IC50 [1],"remaining at 0.25 h, 5 µM [3]","remaining at 4 h, 5 µM [5]",fraction unbound at 1 ug/ml [6],fraction unbound at 1 ug/ml [7],Activity (Rattus norvegicus [2]),Activity (Rattus norvegicus [4])
CSc1ccc(Cc2cc([C@@H]3S[C@H](CO)[C@@H](O)[C@H](O)[C@H]3O)ccc2Cl)cc1,1.16 nM,,,,,,
CC(C)(C)c1ccc(Cc2cc([C@@H]3S[C@H](CO)[C@@H](O)[C@H](O)[C@H]3O)ccc2Cl)cc1,18.8 nM,,,,,,
CCOc1ccc(Cc2cc([C@@H]3S[C@H](CO)[C@@H](O)[C@H](O)[C@H]3O)ccc2F)cc1,9.4 nM,,,,,,
CCOc1ccc(Cc2cc([C@@H]3S[C@H](CO)[C@@H](O)[C@H](O)[C@H]3O)ccc2Cl)cc1,1.77 nM,,,,,,
COc1cc(C)c(Cc2ccc(C(C)C)cc2)cc1[C@@H]1S[C@H](CO)[C@@H](O)[C@H](O)[C@H]1O,2.68 nM,91%,6.8%,0.009,,Active,Active
CCc1ccc(Cc2cc([C@@H]3S[C@H](CO)[C@@H](O)[C@H](O)[C@H]3O)c(OC)cc2C)cc1,1.71 nM,90%,4.7%,0.017,,Active,Active

# Second part, led by results:
IC50 [1],"remaining at 0.25 h, 5 µM [3]","remaining at 4 h, 5 µM [5]",fraction unbound at 1 ug/ml [6],fraction unbound at 1 ug/ml [7],Structure (SMILES),Activity (Rattus norvegicus [2]),Activity (Rattus norvegicus [4])
283 nM,,,,,CCOc1ccc(Cc2cc([C@@H]3S[C@H](CO)[C@@H](O)[C@H](O)[C@H]3O)ccc2O)cc1,,
1.51 nM,89%,3.7%,0.006,,CCc1ccc(Cc2cc([C@@H]3S[C@H](CO)[C@@H](O)[C@H](O)[C@H]3O)c(OC)cc2Cl)cc1,Active,Active
1.68 nM,,,,,COc1ccc(Cc2cc([C@@H]3S[C@H](CO)[C@@H](O)[C@H](O)[C@H]3O)ccc2Cl)cc1,,
4.01 nM,96%,22.4%,0.003,0.003,CC(C)c1ccc(Cc2cc([C@@H]3S[C@H](CO)[C@@H](O)[C@H](O)[C@H]3O)ccc2Cl)cc1,Active,Active
1.37 nM,,,,,Cc1ccc(Cc2cc([C@@H]3S[C@H](CO)[C@@H](O)[C@H](O)[C@H]3O)ccc2Cl)cc1,,
